An excerpt weighted towards active compounds, which were near 4% of everything screened.
b-catenin transl: modulators of beta-catenin nuclear translocation; HeLa beta-catenin nuclear translocation, immunofluorescence imaging; nuclear translocation activity, % at 5 µM; hit rate 0.3% among 190,000; AID 1665;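 active = nuclear translocation activity above 50% at 5 µM, with a well cell count of 50 or more; inconclusive = wells under 50 cells across six images, flagged as toxic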;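 note: per-cell ratio of nuclear to cytoplasmic median beta-catenin stain intensity; plate controls were DMSO negative control for no effect and GSK-3 inhibitor IX positive control for full effect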
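test system = HeLa cells, endogenous beta-catenin | dosing = single 5 µM dose plus 0.02–20 µM confirmation series | times = compound treatment 24 h, 37°C, 5% CO2 | technique = beta-catenin immunofluorescence imaging with DAPI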
Pf gamet viab: inhibitors of late stage P. falciparum gametocyte viability. P. falciparum stage V gametocytes, ATP luminescence, 24 h. hit rate 0.065% among 150,000. AID 743093. inhibition, % at 10.9 µM;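 active = inhibition above the mean plus 3 SD of compounds within the control limits, set per campaign, cut at about 38% in these data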;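 note: 0% = DMSO wells and 100% = medium only without gametocytes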
WT yeast gro inh: growth inhibition of WT yeast, mitochondrial fusion screen; mitochondrial fusion phenotypic screen, WT strain; hit rate 2.1% among 190,000; inhibition, % at 10 µM; AID 1362; in the data active = inhibition above about 58%; tested in S. cerevisiae
MT stabilizer: microtubule stabilization, imaging screen. hit rate 0.83% among 200,000. % tubulin-high responders, % at 10 µM. HeLa tubulin immunostaining HCS, 24 h; share of cells brighter than vehicle mean+2SD;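 active = plate Z-score above 3 for both tubulin-high and condensed-nucleus cell shares, with cell loss under 80%, at 10 µM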;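 note: anti alpha tubulin signal scored within the nucleus-defined area of each cell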
Cl transport mod: modulators of human KCC2 chloride dependent transport. Q9H2X9. KCC2 cells, thallium flux FluoZin-2 fluorescence. B-score of Tl+ flux slope (higher = more flux/activation; lower = inhibition) at 10 µM. hit rate 2.2% among 190,000. AID 1456;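 active = thallium flux slope and its plate-corrected score both differing from the plate sample mean at a set confidence after two filtering rounds, in either direction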;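 note: slope of fluorescence scaled to starting intensity during 10 to 20 s after thallium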
Target sequence (Q9H2X9 whole entry, looked up): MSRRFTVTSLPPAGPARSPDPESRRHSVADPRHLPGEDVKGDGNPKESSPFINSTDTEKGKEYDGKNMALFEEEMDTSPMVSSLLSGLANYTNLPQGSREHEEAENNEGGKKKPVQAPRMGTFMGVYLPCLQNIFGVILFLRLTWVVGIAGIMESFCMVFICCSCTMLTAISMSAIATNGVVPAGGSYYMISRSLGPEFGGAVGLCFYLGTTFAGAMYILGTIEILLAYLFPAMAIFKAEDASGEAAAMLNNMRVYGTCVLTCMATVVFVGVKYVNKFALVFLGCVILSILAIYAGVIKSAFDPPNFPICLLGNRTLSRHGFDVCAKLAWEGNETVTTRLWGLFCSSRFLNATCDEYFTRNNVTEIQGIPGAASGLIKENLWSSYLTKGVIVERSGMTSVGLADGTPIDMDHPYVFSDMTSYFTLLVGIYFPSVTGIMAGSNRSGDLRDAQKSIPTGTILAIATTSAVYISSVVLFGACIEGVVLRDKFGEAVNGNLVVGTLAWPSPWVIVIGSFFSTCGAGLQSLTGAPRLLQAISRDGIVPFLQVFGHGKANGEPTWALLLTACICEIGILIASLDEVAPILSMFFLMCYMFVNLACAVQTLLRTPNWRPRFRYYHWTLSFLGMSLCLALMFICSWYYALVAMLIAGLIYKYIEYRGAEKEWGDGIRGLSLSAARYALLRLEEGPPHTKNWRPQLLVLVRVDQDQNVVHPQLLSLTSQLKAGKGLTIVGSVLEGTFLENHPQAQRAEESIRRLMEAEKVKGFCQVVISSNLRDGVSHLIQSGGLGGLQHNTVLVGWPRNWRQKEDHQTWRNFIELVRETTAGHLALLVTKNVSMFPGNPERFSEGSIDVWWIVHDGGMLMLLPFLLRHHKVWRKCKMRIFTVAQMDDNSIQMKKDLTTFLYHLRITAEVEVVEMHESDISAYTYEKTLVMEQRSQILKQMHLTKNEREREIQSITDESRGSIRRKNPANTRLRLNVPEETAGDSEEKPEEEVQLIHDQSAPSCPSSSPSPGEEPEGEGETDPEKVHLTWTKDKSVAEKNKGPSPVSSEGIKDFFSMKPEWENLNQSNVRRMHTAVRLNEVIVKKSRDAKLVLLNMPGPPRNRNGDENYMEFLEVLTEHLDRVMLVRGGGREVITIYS
KCC2 sec1: KCC2 (human) modulation, secondary assay | shares compounds with Cl transport mod | HEK293-KCC2, thallium flux, FluoZin2 fluorescence; active compounds read high | normalised thallium flux (F/F0 slope) at 10 µM | hit rate 15% among 3,700;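 active = thallium flux slope above the same plate's solvent-only control mean plus 3 SD; inconclusive = the two replicate wells disagree; inactive = no significant difference from solvent-only control wells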
KCC2 bumet counter: bumetanide-insensitive thallium flux in KCC2 cells with ouabain, counter-screen; shares compounds with Cl transport mod; HEK293-KCC2 + bumetanide/ouabain, thallium flux FluoZin2; active compounds read high; normalized thallium flux at 10 µM; hit rate 49% among 3,700; AID 1714;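 active = thallium entry rate above the same plate's blocked-transporter control wells by more than 3 SD; inconclusive = the two repeat wells disagree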;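 note: raw slope of fluorescence over initial fluorescence between 10 and 20 s after thallium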
KCC2 secondary2: confirmation of human KCC2 transport modulators. hit rate 23% among 3,700. HEK293-KCC2, thallium flux FluoZin2 fluorescence; actives lie on both sides; F/F0 rise rate, 10–20 s post-thallium. shares compounds with Cl transport mod. normalized thallium flux at 10 µM;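 active = thallium flux slope more than 3 SD above or below the plate's solvent-only control mean, mostly below; inconclusive = the two repeat wells disagreed; inactive = no significant shift from solvent-only controls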;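 note: raw slope with 0.1% DMSO as baseline and bumetanide as block control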
HEK293 Tl flux: counter-screen for KCC2 modulators: effect in parental HEK293 cells | shares compounds with Cl transport mod | thallium flux FluoZin2, ouabain; baseline-ratio fluorescence slope, 10–20 s after thallium | thallium flux rate (normalised fluorescence) at 10 µM | hit rate 46% among 3,700;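 active = thallium flux rate significantly above the same plate's solvent-only control wells, beyond their mean plus 3 SD; inconclusive = the two replicate wells gave conflicting results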
KCC2 ouabain: KCC2 (human) modulation, ouabain retest. shares compounds with Cl transport mod. HEK293-KCC2, thallium flux FluoZin2 fluorescence; bidirectional: low = inhibitor, high = activator. raw Tl+ flux slope (below DMSO = inhibition, above = activation) at 10 µM. hit rate 48% among 3,700;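 active = thallium flux slope beyond 3 SD from same-plate DMSO control mean in most replicates, usually higher, sometimes lower; inconclusive = repeat tests gave conflicting results; inactive = no significant difference from controls in most replicates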;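 note: slope of initial-normalized fluorescence between seconds 10 and 20 after thallium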
HEK counter2: parental HEK flux effect, counter-screen 2; HEK293 parental, thallium flux FluoZin-2 fluorescence slope; shares compounds with Cl transport mod; thallium flux slope at 10 µM; hit rate 33% among 3,700;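 active = thallium flux slope above the same plate's solvent-control mean plus 3 SD in both duplicate wells; inconclusive = duplicate wells that disagreed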;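 note: run without ouabain in cells lacking the KCC2 cotransporter; slope of fluorescence scaled to its starting value between 10 and 20 s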
Numbers without * were called inactive; ? = inconclusive; . = not tested or not shown.

SMILES	b-catenin transl	Pf gamet viab	WT yeast gro inh	MT stabilizer	Cl transport mod	KCC2 sec1	KCC2 bumet counter	KCC2 secondary2	HEK293 Tl flux	KCC2 ouabain	HEK counter2
COc1ccc2nc(SCC(=O)C(C)(C)C)[nH]c2c1	-0.3	4.5	.	.	0.0135	.	.	.	.	.	.
O=C(CCNC(=O)c1ccccc1Cl)Nc1nc(-c2ccc(F)cc2)cs1	0.5	-0.3	5.2	3.4	-4.16*	0.00622	0.00609	0.0323	0.00827	0.014*	0.0108
Cc1nc(N2CCN(Cc3ccccc3)CC2)c(C#N)c2c1COC(C)(C)C2	-1.7	.	-2.4	1.8	-3.41*	0.00563	0.00302	0.021*	?	0.0109*	0.00931
O=C(CSC1CC(=O)N(c2ccc(C(=O)O)cc2)C1=O)Nc1ccc(Cl)cc1 (stereo not given)	-0.3	.	-13.4	2.1	0.0483	.	.	.	.	.	.
Cc1cccc(N2CCN(C(=O)c3ccncc3)CC2C)c1 (stereo not given)	0.2	16.0	15.7	13.5	-0.257	.	.	.	.	.	.
Cc1cccc(S(=O)(=O)Nc2nc3ccccc3nc2NCc2ccc3c(c2)OCO3)c1	0.2	.	-9.8	5.2	-0.635	.	.	.	.	.	.
CCOC(=O)c1cnc(-n2nc(C)cc2C)nc1Nc1ccc(C)cc1	1.7	.	46.0	3.2	.	.	.	.	.	.	.
COc1cccc(-n2c(=O)c3c(C)c(C(=O)N(C)C)sc3n(CC(=O)NCC3CCCO3)c2=O)c1 (stereo not given)	0.6	-16.9	-2.3	2.7	-0.15	.	.	.	.	.	.
Cc1ccc(C)c(NC(=S)NNC(=O)c2ccco2)c1	0.4	.	-6.1	2.8	-0.077	.	.	.	.	.	.
O=C(NC(=S)N1CCCCC1)c1csc([N+](=O)[O-])c1	0.2	-1.0	.	.	23.6*	0.0224*	0.0323*	0.0354	0.0169*	?	0.0132*
O=C(/C=C/c1ccccc1)N1CCN(CCN2C(=O)c3cccc4cccc(c34)C2=O)CC1	-0.5	-8.5	5.7	1.2	-1.89	.	.	.	.	.	.
CCOC(=O)c1sc(Nc2nc3c(OC)cccc3s2)nc1C	.	.	2.7	2.8	26*	0.00817	0.0117*	0.0408*	0.0254*	0.038*	0.0175*
COc1ccc(C(=O)Nc2nnc(-c3ccccc3)o2)cc1OC	-4.0	-6.0	-1.8	3.3	.	.	.	.	.	.	.
CCOc1ccc(-c2nc(C#N)c(N3CCN(Cc4ccccc4)CC3)o2)cc1	.	.	-1.9	7.7	-4.28*	0.00781	0.00661	0.0271	0.00711	0.0232*	0.0101
CCn1cc(NC(=O)CCl)c(C)n1	-0.6	.	11.7	5.1	-1.31	.	.	.	.	.	.
Cc1cccc(CSC2=CS(=O)(=O)c3ccccc3N2)c1	.	.	-5.9	3.5	-3.16	.	.	.	.	.	.
CC(C)N1C(=O)CCC1C(=O)NCc1ccccc1Cl (stereo not given)	-0.4	.	6.3	4.8	-1.13	.	.	.	.	.	.
COC(=O)c1ccccc1Oc1nc(Cl)cc(OC)n1	-0.3	13.5	-14.3	2.6	-0.097	.	.	.	.	.	.
COc1ccc(CCNc2oc(COc3ccccc3F)nc2C#N)cc1	-0.2	0.3	35.3	3.4	.	0.00775	0.00341*	0.0338	0.00534*	0.0173*	0.00984
S=c1[nH]nc(CCc2ccc(Cl)cc2)o1	-1.1	8.9	18.9	4.7	-7.75*	0.0104	0.007	0.0227*	0.0074	0.0405*	0.0103
Cc1ccc(-c2n[nH]c(=S)n2/N=C/c2sccc2C)cc1	0.2	-6.8	.	.	18.6*	0.0181	0.0212*	0.0343	0.0149*	0.0246*	0.0168*
CC1CCN(c2c([N+](=O)[O-])c(=O)oc3ccccc23)CC1	0.1	.	-10.7	3.3	-1.79	.	.	.	.	.	.
O=C(CSc1nc2cc(Cl)ccc2c(=O)n1Cc1ccco1)Nc1ccc(S(=O)(=O)N2CCOCC2)cc1	0.1	-19.3	-8.7	2.2	4.36*	0.00735	0.0141*	0.0339	0.0185*	?	0.0152*
CCc1nc(SCC(=O)Nc2ccc(OC)cc2[N+](=O)[O-])n[nH]1	-0.1	-13.2	.	.	0.964	.	.	.	.	.	.
COc1cc(/C=N/N2C(=O)CSC2=S)cc(Br)c1O	0.0	.	-2.3	9.1	-0.399	.	.	.	.	.	.
SMILES	b-catenin transl	Pf gamet viab	WT yeast gro inh	MT stabilizer	Cl transport mod	KCC2 sec1	KCC2 bumet counter	KCC2 secondary2	HEK293 Tl flux	KCC2 ouabain	HEK counter2
O=[N+]([O-])c1cccc(-c2cn(-c3ccccc3)c(=S)[nH]2)c1	-1.0	.	7.8	2.2	15.6*	0.014*	0.0365*	0.038	0.0206*	?	0.0135*
COc1ccc(C2=Nn3c(nnc3-c3ccccn3)SC2)cc1OC	1.0	-9.1	-2.4	4.8	-1.44	.	.	.	.	.	.
Cc1ccccc1C(=O)N1CCN(c2ccc(NC(=S)NC(=O)c3cccs3)cc2)CC1	1.7	2.9	29.0	6.7	3.23	0.0097	0.0146*	0.0312	0.00819	0.0203	0.0107
S=c1[nH]nc(-c2ccco2)n1/N=C/c1ccccc1Cl	2.2	4.0	-4.1	8.3	10.4*	0.0118*	0.0363*	0.0369	0.0181*	0.0411*	0.0122*
Cc1cccc(NCc2ccc(N(C)C)cc2)n1	.	-8.6	.	.	.	.	.	.	.	.	.
Cc1ccc(Cl)cc1N1CCN(C(=S)NCc2ccco2)CC1	1.8	14.6	21.0	2.1	0.575	.	.	.	.	.	.
CC(C)CNC(=S)NNC(=O)c1csc2c1CCC(C)C2 (stereo not given)	-5.5	.	18.8	1.9	-0.132	.	.	.	.	.	.
Fc1ccc(F)c(C2=NNC(=Nc3ccccc3F)SC2)c1	-1.9	-49.5	63.2*	3.8	5.85*	0.00673	0.0106*	0.0336	0.0115*	0.0258*	0.0144*
O=C(NC(=S)Nc1cccc(C(F)(F)F)c1)c1ccc2nonc2c1	0.4	-8.8	.	.	52.3*	0.0238*	0.121*	?	0.041*	0.0628*	0.0152*
Cc1ccc(OCc2nc(C#N)c(NCc3ccc4c(c3)OCO4)o2)cc1	2.0	.	-18.3	2.1	-4.87	0.0052	?	?	?	0.0122*	0.00878
O=C(COc1ccccc1)OCc1csc(Nc2ccccc2)n1	-1.2	-10.0	28.9	2.8	0.106	.	.	.	.	.	.
CN(CCc1ccccn1)C(=O)c1nn2c(C(F)(F)F)cc(-c3ccco3)nc2c1Cl	-4.2	-21.5	-7.8	6.0	-5.21*	0.00744	0.00507	0.031	0.00737	0.0145*	0.00982
CC(C)NC(=O)c1ccc(N(Cc2ccc(Cl)cc2)S(C)(=O)=O)cc1	.	-9.9	.	.	.	.	.	.	.	.	.
Cc1c(Cl)sn(-c2ccc(Cl)cc2)c1=O	2.6	15.1	94.2	3.4	-5.88*	0.00623	0.00477	0.0232*	0.00694	0.0116*	?
